Laboratory results taken from ChEMBL document CHEMBL1155174, “Cross-resistance to medical and agricultural azole drugs in yeasts from the oropharynx of human immunodeficiency virus patients and from environmental Bavarian vine grapes” (2007).
Converted amounts (≈) assume the structure as drawn.

Key:
Assay type in all cases: functional
[1] = tested on: Rhodotorula; test: Antifungal activity against Rhodotorula sp. isolates from grapes by NCCLS M27-A2 method
Procedure, shortened: (§1)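 Broth dilution per NCCLS M27-A2, with azoles serially diluted in high-resolution antifungal assay medium over 0.125–128, 0.03–64 or 0.06–128 μg/ml depending on the drug. MIC endpoints were read spectrophotometrically at 540 nm. Values are reported per species or source group as median and range.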

[2] = tested on: Candida albicans; test: Antifungal activity against Candida albicans isolates from HIV infected patient before fluconazole therapy by NCCLS M27-A2 method; procedure, shortened: as §1
[3] = tested on: Candida albicans; test: Antifungal activity against Candida albicans isolates by NCCLS M27-A2 method; procedure, shortened: as §1
[4] = tested on: Pichia norvegensis; test: Antifungal activity against Candida norvegensis isolates from grapes by NCCLS M27-A2 method; procedure, shortened: as §1
[5] = tested on: Saccharomycopsis; test: Antifungal activity against Saccharomycopsis guttulata isolates from feeding stuff by NCCLS M27-A2 method; procedure, shortened: as §1
[6] = tested on: Diutina rugosa; test: Antifungal activity against Candida rugosa isolates from feeding stuff by NCCLS M27-A2 method; procedure, shortened: as §1
[7] = tested on: Pichia kudriavzevii; test: Antifungal activity against Candida krusei ATCC 6258 by NCCLS M27-A2 method; procedure, shortened: as §1
[8] = tested on: Cryptococcus neoformans; test: Antifungal activity against Cryptococcus neoformans ATCC 90112 by NCCLS M27-A2 method
[9] = tested on: Hanseniaspora uvarum; test: Antifungal activity against sKloeckera apiculata isolates from grapes by NCCLS M27-A2 method; procedure, shortened: as §1
[10] = tested on: Candida albicans; test: Antifungal activity against Candida albicans isolates from animals by NCCLS M27-A2 method; procedure, shortened: as §1
[11] = tested on: Pichia fermentans; test: Antifungal activity against Candida lambica isolates from grapes by NCCLS M27-A2 method; procedure, shortened: as §1
[12] = tested on: Candida parapsilosis; test: Antifungal activity against Candida parapsilosis ATCC 22013 by NCCLS M27-A2 method; conditions: Lodderomyces parapsilosis
[13] = tested on: Wickerhamomyces anomalus; test: Antifungal activity against Pichia anomala isolates from grapes by NCCLS M27-A2 method; conditions: Hansenula anomala; procedure, shortened: as §1
[14] = tested on: Nakaseomyces glabratus; test: Antifungal activity against Candida glabrata isolates from feeding stuffs by NCCLS M27-A2 method; procedure, shortened: as §1
[15] = tested on: Candida albicans; test: Antifungal activity against Candida albicans isolates from HIV infected patient during fluconazole therapy by NCCLS M27-A2 method; procedure, shortened: as §1
[16] = tested on: Saccharomyces cerevisiae; test: Antifungal activity against sSaccharomyces cerevisiae isolates from grapes by NCCLS M27-A2 method; procedure, shortened: as §1
[17] = tested on: Pichia kudriavzevii; test: Antifungal activity against Candida krusei isolates from grapes and feeding stuffs by NCCLS M27-A2 method; procedure, shortened: as §1
[18] = tested on: Starmerella stellata; test: Antifungal activity against sCandida stellata isolates from grapes by NCCLS M27-A2 method; procedure, shortened: as §1
[19] = tested on: Nakaseomyces glabratus; test: Antifungal activity against Candida glabrata ATCC 90030 by NCCLS M27-A2 method; procedure, shortened: as §1

| SMILES | MIC50 [1] | MIC50 [2] | MIC50 [3] | MIC50 [4] | MIC50 [5] | MIC50 [6] | MIC50 [7] | MIC50 [8] | MIC50 [9] | MIC50 [10] | MIC50 [11] | MIC50 [12] | MIC50 [13] | MIC50 [14] | MIC50 [15] | MIC50 [16] | MIC50 [17] | MIC50 [18] | MIC50 [19] |
| --- | --- | --- | --- | --- | --- | --- | --- | --- | --- | --- | --- | --- | --- | --- | --- | --- | --- | --- | --- |
| OC(Cn1cncn1)(Cn1cncn1)c1ccc(F)cc1F [FLUCONAZOLE] | 16 mg/L (≈ 52.2 µM) | 2.25 mg/L (≈ 7.35 µM) | 0.12 mg/L (≈ 0.392 µM) | 128 mg/L (≈ 418 µM) | 1 mg/L (≈ 3.27 µM) | 1 mg/L (≈ 3.27 µM) | 64 mg/L (≈ 209 µM) | 8 mg/L (≈ 26.1 µM) | 0.5 mg/L (≈ 1.63 µM) | 0.25 mg/L (≈ 0.816 µM) | 128 mg/L (≈ 418 µM) | 2 mg/L (≈ 6.53 µM) | 2 mg/L (≈ 6.53 µM) | 32 mg/L (≈ 104 µM) | 128 mg/L (≈ 418 µM) | 8 mg/L (≈ 26.1 µM) | 64 mg/L (≈ 209 µM) | 64 mg/L (≈ 209 µM) | – |
| O=c1c2cc(F)ccc2nc(-n2cncn2)n1-c1ccc(Cl)cc1Cl [FLUQUINCONAZOLE] | 0.5 mg/L (≈ 1.33 µM) | 0.375 mg/L (≈ 0.997 µM) | 0.5 mg/L (≈ 1.33 µM) | 64 mg/L (≈ 170 µM) | 64 mg/L (≈ 170 µM) | 0.12 mg/L (≈ 0.319 µM) | 128 mg/L (≈ 340 µM) | 0.12 mg/L (≈ 0.319 µM) | 0.12 mg/L (≈ 0.319 µM) | 0.5 mg/L (≈ 1.33 µM) | 64 mg/L (≈ 170 µM) | 2 mg/L (≈ 5.32 µM) | 4 mg/L (≈ 10.6 µM) | 1 mg/L (≈ 2.66 µM) | 64 mg/L (≈ 170 µM) | 0.25 mg/L (≈ 0.665 µM) | 128 mg/L (≈ 340 µM) | 64 mg/L (≈ 170 µM) | 32 mg/L (≈ 85.1 µM) |
| CCC(C)n1ncn(-c2ccc(N3CCN(c4ccc(OCC5COC(Cn6cncn6)(c6ccc(Cl)cc6Cl)O5)cc4)CC3)cc2)c1=O (stereo unspecified) [ITRACONAZOLE] | 0.06 mg/L (≈ 0.085 µM) | 0.06 mg/L (≈ 0.085 µM) | 0.06 mg/L (≈ 0.085 µM) | 1 mg/L (≈ 1.42 µM) | 0.5 mg/L (≈ 0.709 µM) | 0.06 mg/L (≈ 0.085 µM) | 0.5 mg/L (≈ 0.709 µM) | 0.5 mg/L (≈ 0.709 µM) | 0.25 mg/L (≈ 0.354 µM) | 0.12 mg/L (≈ 0.17 µM) | 2 mg/L (≈ 2.83 µM) | 0.25 mg/L (≈ 0.354 µM) | 0.5 mg/L (≈ 0.709 µM) | 1 mg/L (≈ 1.42 µM) | 0.75 mg/L (≈ 1.06 µM) | 2 mg/L (≈ 2.83 µM) | 1 mg/L (≈ 1.42 µM) | 2 mg/L (≈ 2.83 µM) | 4 mg/L (≈ 5.67 µM) |
| CC(=O)N1CCN(c2ccc(OCC3COC(Cn4ccnc4)(c4ccc(Cl)cc4Cl)O3)cc2)CC1 (stereo unspecified) [KETOCONAZOLE] | 0.5 mg/L (≈ 0.941 µM) | 0.25 mg/L (≈ 0.47 µM) | 0.03 mg/L (≈ 0.0565 µM) | 2 mg/L (≈ 3.76 µM) | 2 mg/L (≈ 3.76 µM) | 0.25 mg/L (≈ 0.47 µM) | 2 mg/L (≈ 3.76 µM) | 2 mg/L (≈ 3.76 µM) | 0.25 mg/L (≈ 0.47 µM) | 0.5 mg/L (≈ 0.941 µM) | 4 mg/L (≈ 7.53 µM) | 0.12 mg/L (≈ 0.226 µM) | 1 mg/L (≈ 1.88 µM) | 4 mg/L (≈ 7.53 µM) | 2 mg/L (≈ 3.76 µM) | 2 mg/L (≈ 3.76 µM) | 8 mg/L (≈ 15.1 µM) | 8 mg/L (≈ 15.1 µM) | 8 mg/L (≈ 15.1 µM) |
| CCCC(Cn1cncn1)c1ccc(Cl)cc1Cl (stereo unspecified) [PENCONAZOLE] | 16 mg/L (≈ 56.3 µM) | 0.25 mg/L (≈ 0.88 µM) | 2 mg/L (≈ 7.04 µM) | 64 mg/L (≈ 225 µM) | 8 mg/L (≈ 28.2 µM) | 1 mg/L (≈ 3.52 µM) | 64 mg/L (≈ 225 µM) | 4 mg/L (≈ 14.1 µM) | 0.5 mg/L (≈ 1.76 µM) | 2 mg/L (≈ 7.04 µM) | 64 mg/L (≈ 225 µM) | 8 mg/L (≈ 28.2 µM) | 8 mg/L (≈ 28.2 µM) | 4 mg/L (≈ 14.1 µM) | 12 mg/L (≈ 42.2 µM) | 2 mg/L (≈ 7.04 µM) | 128 mg/L (≈ 450 µM) | 96 mg/L (≈ 338 µM) | 4 mg/L (≈ 14.1 µM) |
| CC(C)(C)C(O)(CCc1ccc(Cl)cc1)Cn1cncn1 (stereo unspecified) [TEBUCONAZOLE] | 1 mg/L (≈ 3.25 µM) | 0.75 mg/L (≈ 2.44 µM) | 0.06 mg/L (≈ 0.195 µM) | 4 mg/L (≈ 13 µM) | 4 mg/L (≈ 13 µM) | 0.06 mg/L (≈ 0.195 µM) | 32 mg/L (≈ 104 µM) | 4 mg/L (≈ 13 µM) | 0.06 mg/L (≈ 0.195 µM) | 0.185 mg/L (≈ 0.601 µM) | 16 mg/L (≈ 52 µM) | 1 mg/L (≈ 3.25 µM) | 4 mg/L (≈ 13 µM) | 2 mg/L (≈ 6.5 µM) | 24 mg/L (≈ 78 µM) | 1 mg/L (≈ 3.25 µM) | 64 mg/L (≈ 208 µM) | 64 mg/L (≈ 208 µM) | 8 mg/L (≈ 26 µM) |
| CC(C)(C)C(O)C(Oc1ccc(Cl)cc1)n1cncn1 (stereo unspecified) [TRIADIMENOL] | 64 mg/L (≈ 216 µM) | 2 mg/L (≈ 6.76 µM) | 2 mg/L (≈ 6.76 µM) | 64 mg/L (≈ 216 µM) | 16 mg/L (≈ 54.1 µM) | 1 mg/L (≈ 3.38 µM) | 32 mg/L (≈ 108 µM) | 4 mg/L (≈ 13.5 µM) | 0.25 mg/L (≈ 0.845 µM) | 1.5 mg/L (≈ 5.07 µM) | 128 mg/L (≈ 433 µM) | 16 mg/L (≈ 54.1 µM) | 16 mg/L (≈ 54.1 µM) | 8 mg/L (≈ 27 µM) | 64 mg/L (≈ 216 µM) | 8 mg/L (≈ 27 µM) | 64 mg/L (≈ 216 µM) | 128 mg/L (≈ 433 µM) | 8 mg/L (≈ 27 µM) |
| C[C@@H](c1ncncc1F)[C@](O)(Cn1cncn1)c1ccc(F)cc1F [VORICONAZOLE] | 0.06 mg/L (≈ 0.172 µM) | 0.03 mg/L (≈ 0.0859 µM) | 0.03 mg/L (≈ 0.0859 µM) | 2 mg/L (≈ 5.73 µM) | 0.12 mg/L (≈ 0.344 µM) | 0.03 mg/L (≈ 0.0859 µM) | 1 mg/L (≈ 2.86 µM) | 0.25 mg/L (≈ 0.716 µM) | 0.03 mg/L (≈ 0.0859 µM) | 0.03 mg/L (≈ 0.0859 µM) | 2 mg/L (≈ 5.73 µM) | 0.06 mg/L (≈ 0.172 µM) | 0.25 mg/L (≈ 0.716 µM) | 0.25 mg/L (≈ 0.716 µM) | 1.5 mg/L (≈ 4.29 µM) | 0.5 mg/L (≈ 1.43 µM) | 1 mg/L (≈ 2.86 µM) | 1 mg/L (≈ 2.86 µM) | 2 mg/L (≈ 5.73 µM) |
